Experiments:
SNU-638 = test: Antiproliferative activity against human SNU638 cells after 72 hrs by SRB assay; type: functional, cell-based; details: SNU-638, 72 h
MDA-MB-231 = test: Antiproliferative activity against human MDA-MB-231 cells after 72 hrs by SRB assay; type: functional, cell-based; details: MDA-MB-231, 72 h
HCT-116 = test: Antiproliferative activity against human HCT116 cells after 72 hrs by SRB assay; type: functional, cell-based; details: HCT-116, 72 h
HUVEC = test: Antiproliferative activity against HUVEC after 72 hrs by SRB assay; type: cell-based; details: Homo sapiens
Method in brief: (§1)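 Normal human cells (MRC5, HUVEC) exposed to graded compound concentrations for 72 h at 37 °C, 5% CO2, fixed with 10% TCA and stained by SRB. IC50 obtained by non-linear regression of percent growth against concentration.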

MRC5 = test: Antiproliferative activity against human MRC5 cells after 72 hrs by SRB assay; type: cell-based; details: MRC5, 72 h; method in brief: as §1
Homo sapiens [1] = species: Homo sapiens; test: Selectivity ratio of IC50 for recombinant human PI3K-gamma to IC50 for recombinant human PI3K-alpha
Method in brief: (§2)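 Ratios derived from isoform IC50 values obtained in the ADP-Glo lipid-kinase assay: each enzyme preincubated 15 min with compound and lipid substrate, reaction started with ATP (250 µM stock), 1 h at room temperature, luminescence read and IC50 fitted by normalized nonlinear regression.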

Homo sapiens [2] = species: Homo sapiens; test: Selectivity ratio of IC50 for recombinant human PI3K-delta to IC50 for recombinant human PI3K-alpha; method in brief: as §2
[3] = target: T1, Phosphatidylinositol 4,5-bisphosphate 3-kinase catalytic subunit alpha isoform (Homo sapiens, UniProt P42336); test: Inhibition of recombinant human PI3K-alpha using PIP2:3PS as substrate preincubated for 15 mins followed by ATP addition measured after 1 hr by ADP-Glo assay
T1 sequence (P42336 whole entry, canonical isoform): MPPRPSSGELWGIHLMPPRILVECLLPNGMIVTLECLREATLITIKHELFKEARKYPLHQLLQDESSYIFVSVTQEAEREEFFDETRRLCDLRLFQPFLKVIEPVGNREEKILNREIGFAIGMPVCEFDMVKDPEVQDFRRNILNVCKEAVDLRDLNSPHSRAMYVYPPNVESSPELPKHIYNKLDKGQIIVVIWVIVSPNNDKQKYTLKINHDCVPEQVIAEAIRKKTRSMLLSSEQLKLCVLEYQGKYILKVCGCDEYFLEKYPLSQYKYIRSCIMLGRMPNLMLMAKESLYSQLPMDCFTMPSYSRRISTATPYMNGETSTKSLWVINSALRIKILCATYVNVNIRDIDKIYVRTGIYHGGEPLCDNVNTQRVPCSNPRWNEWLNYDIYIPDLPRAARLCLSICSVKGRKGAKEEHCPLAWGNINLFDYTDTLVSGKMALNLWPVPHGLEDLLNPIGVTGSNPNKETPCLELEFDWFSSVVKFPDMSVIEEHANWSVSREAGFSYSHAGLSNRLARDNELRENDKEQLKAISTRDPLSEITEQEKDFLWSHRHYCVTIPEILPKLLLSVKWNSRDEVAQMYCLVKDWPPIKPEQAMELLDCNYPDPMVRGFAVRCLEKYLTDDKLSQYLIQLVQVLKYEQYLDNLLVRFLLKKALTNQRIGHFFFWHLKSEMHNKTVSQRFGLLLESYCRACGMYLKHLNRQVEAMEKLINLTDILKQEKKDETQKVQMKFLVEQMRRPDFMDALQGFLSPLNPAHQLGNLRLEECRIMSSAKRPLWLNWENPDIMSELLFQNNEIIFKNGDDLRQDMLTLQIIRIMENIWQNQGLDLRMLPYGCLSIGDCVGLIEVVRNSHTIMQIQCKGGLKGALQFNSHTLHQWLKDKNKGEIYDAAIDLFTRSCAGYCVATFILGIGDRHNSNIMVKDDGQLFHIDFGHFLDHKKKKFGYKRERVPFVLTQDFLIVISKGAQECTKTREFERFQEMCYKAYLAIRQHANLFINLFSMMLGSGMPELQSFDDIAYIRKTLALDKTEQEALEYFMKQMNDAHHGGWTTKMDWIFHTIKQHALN
Method in brief: (§3)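 Luminescent ADP-production readout (PI3K-Glo Class I kit). Enzymes p110α/p85α, p110β/p85α, p120γ or p110δ/p85α diluted in reaction buffer with lipid substrate, preincubated with serially diluted compound 15 min at room temperature. ADP-Glo reagent 40 min, then detection reagent 40 min. IC50 by normalized nonlinear dose-response fit.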

[4] = target: T1, Phosphatidylinositol 4,5-bisphosphate 3-kinase catalytic subunit alpha isoform; test: Inhibition of PI3K-alpha in human HCT116 cells assessed as reduction in Akt phosphorylation at Thr-308 residue by Western blot analysis; type: cell-based
Method in brief: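 Equal protein amounts separated by 10% SDS-PAGE, transferred to PVDF, probed with the indicated antibodies; β-actin as internal control.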

[5] = target: Phosphatidylinositol 4,5-bisphosphate 3-kinase catalytic subunit beta isoform (Homo sapiens, UniProt P42338); test: Inhibition of recombinant human PI3K-beta using PIP2:3PS as substrate preincubated for 15 mins followed by ATP addition measured after 1 hr by ADP-Glo assay; method in brief: as §3
Sequence of Phosphatidylinositol 4,5-bisphosphate 3-kinase catalytic subunit beta isoform (P42338 whole entry, canonical isoform): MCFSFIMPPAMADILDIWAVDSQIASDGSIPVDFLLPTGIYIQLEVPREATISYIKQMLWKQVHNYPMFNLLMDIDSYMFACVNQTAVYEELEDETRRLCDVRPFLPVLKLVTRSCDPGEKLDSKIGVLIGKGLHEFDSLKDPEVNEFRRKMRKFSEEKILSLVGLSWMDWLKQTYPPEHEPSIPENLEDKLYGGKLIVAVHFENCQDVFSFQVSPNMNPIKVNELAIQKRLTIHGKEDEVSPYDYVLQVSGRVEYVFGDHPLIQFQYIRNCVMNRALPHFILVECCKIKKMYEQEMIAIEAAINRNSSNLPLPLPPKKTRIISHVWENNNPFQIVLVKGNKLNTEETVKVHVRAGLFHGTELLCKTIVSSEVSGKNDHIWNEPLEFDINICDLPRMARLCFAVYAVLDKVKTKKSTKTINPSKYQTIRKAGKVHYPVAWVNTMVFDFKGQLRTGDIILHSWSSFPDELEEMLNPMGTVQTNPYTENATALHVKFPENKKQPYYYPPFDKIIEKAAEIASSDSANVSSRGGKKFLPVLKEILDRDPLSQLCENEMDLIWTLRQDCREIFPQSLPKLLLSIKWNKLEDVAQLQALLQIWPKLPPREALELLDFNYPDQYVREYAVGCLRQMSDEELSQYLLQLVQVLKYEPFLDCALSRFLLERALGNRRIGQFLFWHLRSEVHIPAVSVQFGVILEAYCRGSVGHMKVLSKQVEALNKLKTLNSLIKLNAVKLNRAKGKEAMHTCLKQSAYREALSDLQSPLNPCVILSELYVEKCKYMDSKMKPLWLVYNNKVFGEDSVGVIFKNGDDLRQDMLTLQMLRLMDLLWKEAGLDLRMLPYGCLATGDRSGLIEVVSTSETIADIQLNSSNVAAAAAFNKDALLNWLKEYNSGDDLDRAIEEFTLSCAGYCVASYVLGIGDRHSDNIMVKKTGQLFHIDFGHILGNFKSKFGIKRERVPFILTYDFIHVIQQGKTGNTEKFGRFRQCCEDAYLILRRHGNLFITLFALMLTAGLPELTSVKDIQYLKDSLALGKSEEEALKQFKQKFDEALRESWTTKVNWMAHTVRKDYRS

[6] = target: T2, Phosphatidylinositol 4,5-bisphosphate 3-kinase catalytic subunit delta isoform (Homo sapiens, UniProt O00329); test: Inhibition of recombinant human PI3K-delta using PIP2:3PS as substrate preincubated for 15 mins followed by ATP addition measured after 1 hr by ADP-Glo assay; method in brief: as §3
T2 sequence (O00329 whole entry): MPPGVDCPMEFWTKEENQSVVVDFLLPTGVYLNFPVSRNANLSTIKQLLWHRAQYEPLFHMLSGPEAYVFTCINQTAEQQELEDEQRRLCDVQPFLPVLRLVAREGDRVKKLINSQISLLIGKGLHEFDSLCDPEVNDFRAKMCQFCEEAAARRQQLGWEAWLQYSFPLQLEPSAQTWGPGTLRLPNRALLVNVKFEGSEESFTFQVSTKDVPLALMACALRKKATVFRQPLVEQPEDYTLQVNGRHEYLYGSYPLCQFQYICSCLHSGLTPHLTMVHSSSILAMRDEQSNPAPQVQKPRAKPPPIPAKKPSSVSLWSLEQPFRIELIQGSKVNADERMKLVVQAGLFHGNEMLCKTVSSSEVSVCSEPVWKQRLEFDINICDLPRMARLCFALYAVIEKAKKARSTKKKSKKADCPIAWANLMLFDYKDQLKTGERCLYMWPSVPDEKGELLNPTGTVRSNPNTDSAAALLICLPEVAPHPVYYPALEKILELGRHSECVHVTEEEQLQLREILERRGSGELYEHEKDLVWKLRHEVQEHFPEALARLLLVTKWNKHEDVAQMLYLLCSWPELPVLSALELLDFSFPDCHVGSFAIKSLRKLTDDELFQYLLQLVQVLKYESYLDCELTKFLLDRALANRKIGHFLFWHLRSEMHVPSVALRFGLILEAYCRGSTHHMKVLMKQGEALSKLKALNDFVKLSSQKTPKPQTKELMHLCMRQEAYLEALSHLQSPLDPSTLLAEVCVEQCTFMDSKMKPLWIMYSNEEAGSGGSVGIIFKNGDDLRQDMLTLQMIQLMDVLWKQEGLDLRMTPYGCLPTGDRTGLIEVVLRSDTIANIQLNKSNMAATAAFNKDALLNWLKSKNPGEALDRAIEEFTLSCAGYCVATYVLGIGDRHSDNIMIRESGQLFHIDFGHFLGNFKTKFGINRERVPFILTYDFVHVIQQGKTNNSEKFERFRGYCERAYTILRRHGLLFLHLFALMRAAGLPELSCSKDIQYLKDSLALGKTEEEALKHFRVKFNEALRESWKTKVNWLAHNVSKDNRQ

Homo sapiens [7] = species: Homo sapiens; test: Selectivity ratio of IC50 for recombinant human PI3K-beta to IC50 for recombinant human PI3K-alpha; method in brief: as §2
[8] = target: Phosphatidylinositol 4,5-bisphosphate 3-kinase catalytic subunit gamma isoform (Homo sapiens, UniProt P48736); test: Inhibition of recombinant human PI3K-gamma using PIP2:3PS as substrate preincubated for 15 mins followed by ATP addition measured after 1 hr by ADP-Glo assay; method in brief: as §3
Sequence of Phosphatidylinositol 4,5-bisphosphate 3-kinase catalytic subunit gamma isoform (P48736 whole entry, canonical isoform): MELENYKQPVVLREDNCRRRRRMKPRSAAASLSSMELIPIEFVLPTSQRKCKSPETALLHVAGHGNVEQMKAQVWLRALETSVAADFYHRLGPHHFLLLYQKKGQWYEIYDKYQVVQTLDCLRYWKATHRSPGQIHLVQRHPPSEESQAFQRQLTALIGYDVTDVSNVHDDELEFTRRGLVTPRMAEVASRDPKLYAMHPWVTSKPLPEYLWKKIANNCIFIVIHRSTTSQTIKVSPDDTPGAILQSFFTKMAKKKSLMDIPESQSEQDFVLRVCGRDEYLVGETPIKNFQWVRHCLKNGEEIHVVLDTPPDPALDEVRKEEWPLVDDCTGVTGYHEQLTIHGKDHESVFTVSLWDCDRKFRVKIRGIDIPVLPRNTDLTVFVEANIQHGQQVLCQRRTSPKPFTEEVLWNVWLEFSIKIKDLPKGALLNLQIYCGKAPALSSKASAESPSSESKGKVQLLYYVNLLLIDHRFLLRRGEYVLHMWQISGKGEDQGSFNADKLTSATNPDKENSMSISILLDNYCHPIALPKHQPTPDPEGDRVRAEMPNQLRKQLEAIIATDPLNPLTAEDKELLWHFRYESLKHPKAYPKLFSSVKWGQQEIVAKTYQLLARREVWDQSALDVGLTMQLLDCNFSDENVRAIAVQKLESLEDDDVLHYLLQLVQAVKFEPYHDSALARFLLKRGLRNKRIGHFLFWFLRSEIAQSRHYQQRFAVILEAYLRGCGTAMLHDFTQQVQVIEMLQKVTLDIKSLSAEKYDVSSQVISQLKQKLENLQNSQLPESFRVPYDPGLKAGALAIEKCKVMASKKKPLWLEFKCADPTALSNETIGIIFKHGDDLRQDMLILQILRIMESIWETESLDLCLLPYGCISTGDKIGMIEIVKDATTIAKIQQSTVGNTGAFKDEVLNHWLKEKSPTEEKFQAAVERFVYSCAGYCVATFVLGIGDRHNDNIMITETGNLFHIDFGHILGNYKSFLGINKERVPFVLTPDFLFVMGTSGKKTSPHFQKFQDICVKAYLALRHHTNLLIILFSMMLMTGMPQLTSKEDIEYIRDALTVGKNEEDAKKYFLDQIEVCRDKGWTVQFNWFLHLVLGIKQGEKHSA

Structure (SMILES)	IC50 (SNU-638) [µM]	IC50 (MDA-MB-231) [µM]	IC50 (HCT-116) [µM]	other results
CCCCS(=O)(=O)Nc1cc(-c2ccc3c(c2)N(CCC(=O)N2CCOCC2)C(=O)CO3)cnc1OC	41.9	43.8	23.5	
COc1ncc(-c2ccc3c(c2)N(Cc2ccc(F)cc2)C(=O)CO3)cc1NS(=O)(=O)c1ccc(F)cc1F	7.84	4.98	1.24	
COC(=O)CCN1CCN(C2=Nc3cc(-c4cnc(OC)c(NS(=O)(=O)c5ccc(F)cc5F)c4)ccc3OC2)CC1	24.9	22.8	18.6	
COc1ncc(-c2ccc3c(c2)N(CCN2CCOCC2)C(=O)CO3)cc1NS(=O)(=O)c1ccc(F)cc1F	2.38	1.82	2.4	
CCCCS(=O)(=O)Nc1cc(-c2ccc3c(c2)N(Cc2ccncc2)C(=O)CO3)cnc1OC	46.5	37.9	41.4	
CCCCS(=O)(=O)Nc1cc(-c2ccc3c(c2)N(CCCn2ccnc2)C(=O)CO3)cnc1OC	32.7	40.4	32.9	
COc1ncc(-c2ccc3c(c2)N(Cc2ccncc2)C(=O)CO3)cc1NS(=O)(=O)c1ccc(F)cc1F	6.96	5.49	2.22	
CCCCS(=O)(=O)Nc1cc(-c2ccc3c(c2)N(CCN2CCOCC2)C(=O)CO3)cnc1OC	20.4	19.5	15.8	

Second part, led by results:

IC50 (SNU-638) [µM]	IC50 (MDA-MB-231) [µM]	IC50 (HCT-116) [µM]	Structure (SMILES)	other results
17.6	13.8	14.6	CCCCS(=O)(=O)Nc1cc(-c2ccc3c(c2)N(CCCN(CC)CC)C(=O)CO3)cnc1OC	
7.39	8.26	6.18	COc1ncc(-c2ccc3c(c2)N=C(N2CCN(CCO)CC2)CO3)cc1NS(=O)(=O)c1ccc(F)cc1F	
0.52	0.49	0.58	COc1ncc(-c2ccc3c(c2)N(CCCN2CCOCC2)C(=O)CO3)cc1NS(=O)(=O)c1ccc(F)cc1F	IC50 (HUVEC): 15.6 µM; IC50 (MRC5): 32.8 µM; Ratio IC50 (Homo sapiens [1]): 7; Ratio IC50 (Homo sapiens [2]): 15.9; IC50 [3]: 0.0267 µM; inhibition [4]: Dose-dependent effect; IC50 [5]: 0.382 µM; IC50 [6]: 0.425 µM; Ratio IC50 (Homo sapiens [7]): 14.3; IC50 [8]: 0.185 µM
21.4	17.2	14.5	CCOC(=O)CN1CCN(C2=Nc3cc(-c4cnc(OC)c(NS(=O)(=O)c5ccc(F)cc5F)c4)ccc3OC2)CC1	
36.2	37.9	33.6	CCCCS(=O)(=O)Nc1cc(-c2ccc3c(c2)N(CCCn2cccn2)C(=O)CO3)cnc1OC	
4.97	4.78	3.26	COc1ncc(-c2ccc3c(c2)N=C(N2CCN(CCCO)CC2)CO3)cc1NS(=O)(=O)c1ccc(F)cc1F	
8.97	9.35	8.43	CCCCS(=O)(=O)Nc1cc(-c2ccc3c(c2)N(CCCN(C)C)C(=O)CO3)cnc1OC	
6.76	12.4	4.23	COc1ncc(-c2ccc3c(c2)N(CCCn2ccccc2=O)C(=O)CO3)cc1NS(=O)(=O)c1ccc(F)cc1F	
5.01	4.23	4.62	CCCCS(=O)(=O)Nc1cc(-c2ccc3c(c2)N(CCCN2CCOCC2)C(=O)CO3)cnc1OC	
5.77	3.26	3.18	COc1ncc(-c2ccc3c(c2)N(CCC(=O)N2CCOCC2)C(=O)CO3)cc1NS(=O)(=O)c1ccc(F)cc1F	
44.3	47.9	42.6	CCCCS(=O)(=O)Nc1cc(-c2ccc3c(c2)N(CCCn2ccccc2=O)C(=O)CO3)cnc1OC	
	0.56		Cn1c(=O)n(-c2ccc(C(C)(C)C#N)cc2)c2c3cc(-c4cnc5ccccc5c4)ccc3ncc21 [DACTOLISIB]	

Reference: ChEMBL document CHEMBL4229415, “Design, synthesis and biological evaluation of novel series of 2H-benzo[b][1,4]oxazin-3(4H)-one and 2H-benzo[b][1,4]oxazine scaffold derivatives as PI3Kα inhibitors” (Bioorg Med Chem, 2018)
